TRPC4 act: activators of mouse TRPC4 channel. Q9QUQ5. HEK293 TRPC4beta/mu-opioid, Fluo4 calcium fluorescence; active compounds read high. B-score at 10 µM. 0.49% of 310,000 active;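 active = B-score above 5 SD of library B-scores, and initial fluorescence ratio not above library mean plus 5 SD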;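 also: positive B-score marks a calcium rise read as TRPC4 activation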
Target sequence (Q9QUQ5 whole entry, looked up): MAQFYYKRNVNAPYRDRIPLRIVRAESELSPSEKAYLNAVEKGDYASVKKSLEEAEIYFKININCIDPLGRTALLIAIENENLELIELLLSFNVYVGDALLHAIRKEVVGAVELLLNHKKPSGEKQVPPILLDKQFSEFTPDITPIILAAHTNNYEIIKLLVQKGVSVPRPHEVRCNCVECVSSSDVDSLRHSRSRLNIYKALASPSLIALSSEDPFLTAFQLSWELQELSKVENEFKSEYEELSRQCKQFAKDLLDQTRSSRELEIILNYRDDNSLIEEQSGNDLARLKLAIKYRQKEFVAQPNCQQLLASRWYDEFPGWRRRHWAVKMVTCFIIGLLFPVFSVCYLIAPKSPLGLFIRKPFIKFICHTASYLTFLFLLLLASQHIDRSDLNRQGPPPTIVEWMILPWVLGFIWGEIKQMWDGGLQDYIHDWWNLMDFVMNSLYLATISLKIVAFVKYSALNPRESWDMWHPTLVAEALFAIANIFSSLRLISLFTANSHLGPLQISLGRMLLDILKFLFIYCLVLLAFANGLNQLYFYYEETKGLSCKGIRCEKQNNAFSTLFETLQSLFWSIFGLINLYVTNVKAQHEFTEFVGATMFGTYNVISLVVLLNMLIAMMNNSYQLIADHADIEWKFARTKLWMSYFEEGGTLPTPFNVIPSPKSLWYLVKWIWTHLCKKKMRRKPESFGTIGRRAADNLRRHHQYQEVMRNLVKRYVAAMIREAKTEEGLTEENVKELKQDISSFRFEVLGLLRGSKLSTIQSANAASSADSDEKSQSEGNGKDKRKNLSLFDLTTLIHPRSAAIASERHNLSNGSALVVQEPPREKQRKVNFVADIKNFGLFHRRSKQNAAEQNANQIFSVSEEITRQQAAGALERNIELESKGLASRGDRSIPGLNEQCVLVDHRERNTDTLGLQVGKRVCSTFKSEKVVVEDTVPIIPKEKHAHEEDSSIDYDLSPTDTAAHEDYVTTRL
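Technique: kinetic Fluo4 calcium fluorescence; Test system: TRPC4beta and mu-opioid receptor HEK293 stable cells; Measure: B-scored integrated calcium fluorescence ratio; Benchmarks: low control buffer alone, high control maximal DAMGO; Schedule: 45 min room-temperature Fluo4 loading, 110 s read.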
TRPC6 inhibitor: blocks the mouse TRPC6 cation channel. 1.1% of 310,000 active. B-score at 10 µM. Q61143. HEK293-TRPC6, membrane potential dye, ACh-evoked depolarization; active compounds read low;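 active = B-score under library mean minus 3 SD, initial fluorescence not abnormally high, positive integrated signal ratio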;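 also: B-score derived from integrated fluorescence ratio over the kinetic read; more negative B-score means stronger inhibition of depolarization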
TRPC4 PAM: allosteric potentiators of mouse TRPC4 channel; Q9QUQ5; HEK293 TRPC4beta/mu-opioid, DAMGO EC20, Fluo-4 Ca2+ flux; active compounds read high; B-score at 10 µM; 0.42% of 310,000 active; AID 2227;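 active = B-score of calcium response area above 5 SD of library B-scores, with initial fluorescence ratio within 5 SD of library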;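 also: B-score of integrated fluorescence ratio over time as area under calcium response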
TRPC6 act: activators of mouse TRPC6 channel; Q61143; HEK293-TRPC6 membrane potential dye fluorescence; active compounds read high; B-score at 10 µM; 0.13% of 310,000 active; AID 2550;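 active = B-score of the integrated fluorescence ratio above library mean plus 3 SD, and starting fluorescence ratio within library mean plus 5 SD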;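 also: higher score means more depolarization so channel activation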
TRPC4 inh: TRPC4 (mouse) channel inhibition | AID 2247 | Q9QUQ5 | HEK293 TRPC4beta/mu-opioid, DAMGO-evoked Fluo4 calcium flux; active compounds read low | 0.39% of 300,000 active | B-score at 10 µM;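 active = B-score over 3 SD under the library average, no early fluorescence shift, positive overall ratio signal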
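test system = HEK293 cells with stable TRPC4beta plus mu-opioid receptor expression | detection = Fluo4 Ca2+ flux fluorescence | read-out = integrated fluorescence ratio relative to baseline, converted to per-well B score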
* marks the source's active call; other numbers are inactive results. Only some compounds are listed: those with a hit (about 2.3% of all), similar ones and a draw of the others.

What do the screens show for `Cc1cc(C)n(CCOc2ccc(Br)cc2)n1`?
TRPC4 act: inactive; TRPC6 inhibitor: inactive; TRPC4 PAM: inactive; TRPC6 act: inactive; TRPC4 inh: inactive

What do the screens show for `COc1cc(CN2CCN(S(=O)(=O)c3ccccc3)CC2)cc(OC)c1OC`?
TRPC4 act: inactive; TRPC6 inhibitor: inactive; TRPC4 PAM: inactive; TRPC6 act: inactive; TRPC4 inh: inactive

What do the screens show for `O=C1CSC(c2ccccn2)N1c1ccc(C(F)(F)F)cc1` (stereo not drawn)?
TRPC4 act: inactive; TRPC6 inhibitor: inactive; TRPC4 PAM: inactive; TRPC6 act: inactive; TRPC4 inh: inactive

How did COc1cc(/C=C2/C(=O)NN(c3ccc(Cl)c(Cl)c3)C2=O)cc([N+](=O)[O-])c1O do in these assays?
TRPC4 act: inactive; TRPC6 inhibitor: inactive; TRPC4 PAM: inactive; TRPC6 act: inactive; TRPC4 inh: inactive

How did CCOC(=O)C1(CCOc2ccccc2)CCN(Cc2ccc(O)c(Cl)c2)CC1 do in these assays?
TRPC4 act: inactive; TRPC6 inhibitor: inactive; TRPC4 PAM: inactive; TRPC6 act: inactive; TRPC4 inh: inactive

Results for Cn1c(SCCOc2ccccc2F)nc2ccccc2c1=O ?
TRPC4 act: inactive; TRPC6 inhibitor: inactive; TRPC4 PAM: 16*; TRPC6 act: inactive; TRPC4 inh: inactive

What do the screens show for `O=Cc1cc(N=Nc2ccccc2Cl)ccc1O`?
TRPC4 act: inactive; TRPC6 inhibitor: inactive; TRPC4 PAM: inactive; TRPC6 act: inactive; TRPC4 inh: -7*

What do the screens show for `CCN(Cc1ccccc1)c1ccc(/C=N/N=C(N)N)cc1`?
TRPC4 act: 145*; TRPC6 inhibitor: inactive; TRPC4 PAM: inactive; TRPC6 act: inactive; TRPC4 inh: inactive

What do the screens show for `Cc1ccccc1N(C(=O)c1snc(C(N)=O)c1N)C(C(=O)NCC1CCCO1)c1ccc(F)cc1` (stereo not drawn)?
TRPC4 act: inactive; TRPC6 inhibitor: inactive; TRPC4 PAM: inactive; TRPC6 act: inactive; TRPC4 inh: -6*

How did Cc1[nH]c2ccccc2c1C(=O)CSc1ccc(Cl)cc1 do in these assays?
TRPC4 act: inactive; TRPC6 inhibitor: inactive; TRPC4 PAM: inactive; TRPC6 act: inactive; TRPC4 inh: inactive

What do the screens show for `CCn1ccc2cc(OC)ccc2c1=S`?
TRPC4 act: inactive; TRPC6 inhibitor: inactive; TRPC4 PAM: inactive; TRPC6 act: inactive; TRPC4 inh: inactive

How did COCC(C)NC(C(=O)Nc1ccc(Cl)c([N+](=O)[O-])c1)c1ccccc1 (stereo not drawn) do in these assays?
TRPC4 act: inactive; TRPC6 inhibitor: inactive; TRPC4 PAM: inactive; TRPC6 act: inactive; TRPC4 inh: -7*

How did Cc1ccccc1C(=O)NNC(=S)NC(=O)c1ccc(Cl)cc1Cl do in these assays?
TRPC4 act: 249*; TRPC6 inhibitor: inactive; TRPC4 PAM: inactive; TRPC6 act: inactive; TRPC4 inh: inactive

Results for N#Cc1cccc(Nc2c3c(nc4ccccc24)CCC3)c1 ?
TRPC4 act: inactive; TRPC6 inhibitor: inactive; TRPC4 PAM: inactive; TRPC6 act: inactive; TRPC4 inh: inactive

What do the screens show for `CNC(=S)NNC(=O)c1cccn(Cc2cccc(C(F)(F)F)c2)c1=O`?
TRPC4 act: inactive; TRPC6 inhibitor: inactive; TRPC4 PAM: 25*; TRPC6 act: inactive; TRPC4 inh: inactive

Results for Cc1nc2ccc(S(=O)(=O)NCC(=O)Nc3cccc(F)c3)cc2s1 ?
TRPC4 act: inactive; TRPC6 inhibitor: inactive; TRPC4 PAM: inactive; TRPC6 act: inactive; TRPC4 inh: inactive

What do the screens show for `O=S(=O)(Nc1ccc(S(=O)(=O)Nc2ccccc2)cc1)c1ccccc1`?
TRPC4 act: inactive; TRPC6 inhibitor: inactive; TRPC4 PAM: 11*; TRPC6 act: inactive; TRPC4 inh: inactive

What do the screens show for `Clc1ccc(-c2nnc(N3CCOCC3)o2)cc1`?
TRPC4 act: inactive; TRPC6 inhibitor: inactive; TRPC4 PAM: inactive; TRPC6 act: inactive; TRPC4 inh: inactive

What do the screens show for `N#CCN1CCC2(O)CCCCC2C1c1ccc2c(c1)OCO2` (stereo not drawn)?
TRPC4 act: inactive; TRPC6 inhibitor: inactive; TRPC4 PAM: inactive; TRPC6 act: inactive; TRPC4 inh: inactive

How did CN1CCN(c2ccccc2NC(=O)c2cccc([N+](=O)[O-])c2)CC1 do in these assays?
TRPC4 act: inactive; TRPC6 inhibitor: inactive; TRPC4 PAM: inactive; TRPC6 act: inactive; TRPC4 inh: inactive

Results for Cc1cc(C)n(CC(=O)NC2CCCN(Cc3ccc(Cl)cc3)C2)n1 (stereo not drawn) ?
TRPC4 act: 50*; TRPC6 inhibitor: inactive; TRPC4 PAM: inactive; TRPC6 act: inactive; TRPC4 inh: inactive

How did O=C(Nc1nc2c(s1)CN(Cc1ccccc1)CC2)c1c(F)cccc1F do in these assays?
TRPC4 act: inactive; TRPC6 inhibitor: inactive; TRPC4 PAM: 17*; TRPC6 act: inactive; TRPC4 inh: inactive

How did Cc1nc2ccccc2n1CC(=O)OCC(=O)NCCc1ccccc1 do in these assays?
TRPC4 act: inactive; TRPC6 inhibitor: inactive; TRPC4 PAM: inactive; TRPC6 act: inactive; TRPC4 inh: inactive

What do the screens show for `CCN(CC)CCN1C(=O)C(O)=C(C(=O)c2cc3cccc(OC)c3o2)C1c1ccc(F)cc1` (stereo not drawn)?
TRPC4 act: inactive; TRPC6 inhibitor: inactive; TRPC4 PAM: inactive; TRPC6 act: inactive; TRPC4 inh: inactive

How did Cc1c(N(C)S(=O)(=O)c2cc(C(=O)Nc3ccccn3)ccc2Cl)c(=O)n(-c2ccccc2)n1C do in these assays?
TRPC4 act: inactive; TRPC6 inhibitor: inactive; TRPC4 PAM: inactive; TRPC6 act: inactive; TRPC4 inh: -5*

What do the screens show for `CC(C)CC[n+]1ccn(-c2nc3ccccc3nc2[N-]S(=O)(=O)c2ccc(Cl)cc2)c1`?
TRPC4 act: inactive; TRPC6 inhibitor: inactive; TRPC4 PAM: inactive; TRPC6 act: inactive; TRPC4 inh: inactive

How did NC(=O)C1CCCN(CC(O)COCc2ccc(Cl)cc2)C1 (stereo not drawn) do in these assays?
TRPC4 act: 189*; TRPC6 inhibitor: inactive; TRPC4 PAM: inactive; TRPC6 act: inactive; TRPC4 inh: inactive

What do the screens show for `O=C(Nc1nc2ccccc2n1CCOc1ccccc1)c1ccco1`?
TRPC4 act: inactive; TRPC6 inhibitor: inactive; TRPC4 PAM: inactive; TRPC6 act: inactive; TRPC4 inh: inactive

Results for COc1cccc(CN2CC(C(=O)NCCN3CCOCC3)CCC2=O)c1 (stereo not drawn) ?
TRPC4 act: inactive; TRPC6 inhibitor: inactive; TRPC4 PAM: inactive; TRPC6 act: inactive; TRPC4 inh: inactive

Results for Cc1cccn2c(=O)c3cc(C(=O)NCCc4ccccc4)c(=N)n(Cc4ccco4)c3nc12 ?
TRPC4 act: inactive; TRPC6 inhibitor: inactive; TRPC4 PAM: inactive; TRPC6 act: inactive; TRPC4 inh: inactive

High-throughput results deposited in PubChem BioAssay by Johns Hopkins Ion Channel Center.
